Our source for the ED50 and Inhibition values is ChEMBL document CHEMBL1122185, “Tricyclics with analgesic and antidepressant activity. 2. [[(Alkylamino)ethyl]thio]dibenzo[b,f]thiepins and 10,11-dihydro derivatives” (1982).

Common to all, as to format: functional
Assay [1] deals with Rattus norvegicus. The assay can be described thus: Antidepressant activity was determined for potentiation of head twitching induced by 5-hydroxytryptophan-(5-HTP) after intraperitoneal administration in pargyline-pretreated rats. The conditions noted are these: ip. In short, it runs like this: (§1)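 In pargyline-pretreated rats, potentiation of 5-hydroxytryptophan-induced head twitching (stereotypy) was measured after intraperitoneal dosing. The vehicle was distilled water plus a few drops of Tween 80. ED50 was derived by linear regression with 95% confidence limits.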

The subject of assay [2] is Mus musculus. The assay can be described thus: Antidepressant activity was determined to prevent tetrabenazine-induced ptosis(TBZ) after intraperitoneal administration in mice. The conditions noted are these: ip. The gist of the method:
(§2)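 Mouse model measuring prevention of tetrabenazine-induced ptosis, with dosing orally or intraperitoneally. The vehicle was distilled water with a few drops of Tween 80. ED50 values were calculated by linear-regression analysis, with 95% confidence limits in parentheses.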

Assay [3] has as its system Mus musculus. Description: Analgesic activity was determined for inhibition of phenyl-p-quinone-induced writhing (PQW) after subcutaneous administration in mice. As to conditions: for ED50: sc. The gist of the method: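 Mice were given phenyl-p-quinone to induce writhing, and inhibition of writhing was scored after subcutaneous dosing. The vehicle was distilled water with a few drops of Tween 80. ED50 was obtained by linear regression with 95% confidence limits.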
(In general: An intraperitoneal irritant provokes the stretching counted in writhing tests.)

Assay [4] relates to Mus musculus. Description: Antidepressant activity was determined to prevent tetrabenazine-induced ptosis(TBZ) after oral administration in mice. The gist of the method: as §2
Assay [5] relates to Mus musculus. The assay can be described thus: Analgesic activity was determined for delay in response to noxious heat stimuli after intraperitoneal administration in mice, in tail flick assay. In short, it runs like this: (§3)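 D'Amour-Smith tail-flick method in mice: delay in response to a noxious heat stimulus. Compounds were given in a vehicle of distilled water with a few drops of Tween 80. ED50 was calculated by linear-regression analysis with 95% confidence limits.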
A general note: Hot-plate and tail-flick tests time the reaction to a heat stimulus.

Assay [6] has as its system Mus musculus. Description: Analgesic activity was determined for delay in response to noxious heat stimuli after subcutaneous administration in mice, in tail flick assay. As to conditions: for ED50: sc. In short, it runs like this: as §3
Assay [7] concerns Mus musculus. The assay can be described thus: Antidepressant activity was determined to prevent tetrabenazine-induced ptosis(TBZ) after oral administration in mice.(value in parentheses indicates 95% confidence limits). In short, it runs like this: as §2
The test system of assay [8] is Rattus norvegicus. The assay can be described thus: Antidepressant activity was determined for potentiation of head twitching induced by 5-hydroxytryptophan-(5-HTP) after intraperitoneal administration in pargyline-pretreated rats,. As to conditions: ip. In short, it runs like this: as §1
Setting [9] is: Mus musculus, po, read-out: ED50.

Values joined by “and” are separate entries in the source; they are usually repeats but may differ in a detail not shown here. Equal values may be shown once. Where only a bound is given, the exact number is not on record here.

A word on the ED50: it is the dose that gives a 50% effect, or the effect in half of the subjects. One may read the Inhibition as the share of the control response that was lost under treatment. A higher Inhibition goes with strong suppression. Regarding `CNCCSC1Cc2ccccc2Sc2ccc(F)cc21` (stereo unspecified), the ED50 in the assay on Rattus norvegicus [1] was 8.1 mg/kg; in the assay on Mus musculus [2] it was 0.28 mg/kg; in the assay with Mus musculus [3] it was 2.9 mg/kg; in the assay with Mus musculus [4] (setting [9]), 1.5 mg/kg. The compound further had an Inhibition with Mus musculus [5] of 60%.
Take `CN(C)CCSC1=Cc2ccccc2Sc2ccc(F)cc21`: the ED50 in the assay on Rattus norvegicus [1] is over 10 mg/kg; in the assay on Mus musculus [6] it was over 25 mg/kg; in the assay on Mus musculus [7] it was 3.6 mg/kg; in the assay on Mus musculus [3], over 10 mg/kg.
For the compound `CNCCSC1=Cc2ccccc2Sc2ccc(O)cc21`, the ED50 with Rattus norvegicus [1] is over 10 mg/kg; in the assay with Mus musculus [6], over 25 mg/kg; in the assay on Mus musculus [3] it was over 10 mg/kg; with Mus musculus [4] (setting [9]) it was 2 mg/kg.
Consider `CN(C)CCSC1=Cc2ccccc2Sc2ccc(Cl)cc21`, for which the ED50 in the assay with Rattus norvegicus [1] is over 10 mg/kg; in the assay with Mus musculus [6], over 25 mg/kg; in the assay with Mus musculus [3], 14.6 mg/kg; in the assay on Mus musculus [4] (setting [9]) it was 3.7 mg/kg.
`CN(C)CCSC1Cc2ccccc2Sc2ccccc21` (stereo unspecified): the median effective dose (ED50) was over 10 mg/kg in the assay with Rattus norvegicus [1] and 3.3 mg/kg in the assay on Mus musculus [3]. Besides, the Inhibition in the assay with Mus musculus [6] and in the assay with Mus musculus [4] was 60% in each case.
`CNCCSC1=Cc2ccccc2Sc2ccc(Cl)cc21`: the results for the ED50 with Rattus norvegicus [1], with Mus musculus [6] and with Mus musculus [3] were over 10 mg/kg, over 25 mg/kg and 12.5 mg/kg, respectively.
Consider `CN(C)CCSC1Cc2ccccc2Sc2ccc(F)cc21` (stereo unspecified), for which the ED50 in the assay on Mus musculus [6] is over 25 mg/kg; in the assay on Mus musculus [3] it was 9 mg/kg; in the assay with Rattus norvegicus [8], over 10 mg/kg; in the assay on Mus musculus [4] it was 0.91 mg/kg; in the assay on Mus musculus [4] (setting [9]) it was 1.2 mg/kg.
For `CNCCSC1Cc2ccccc2Sc2ccccc21` (stereo unspecified), the ED50 in the assay on Rattus norvegicus [1] is over 10 mg/kg; with Mus musculus [3], 4.2 mg/kg; with Mus musculus [4] (setting [9]) it was 8 mg/kg. Further, the Inhibition in the assay on Mus musculus [6] is 60%.
Consider `CN(C)CCSC1Cc2ccccc2Sc2ccc(Cl)cc21` (stereo unspecified), for which the ED50 in the assay on Rattus norvegicus [1] was over 10 mg/kg; in the assay on Mus musculus [6], over 25 mg/kg; in the assay on Mus musculus [3], over 10 mg/kg.
For `CNCCSC1=Cc2ccccc2Sc2ccc(F)cc21`, the ED50 was over 10 mg/kg in the assay with Rattus norvegicus [1], 8.9 mg/kg in the assay with Mus musculus [3] and 5.2 mg/kg with Mus musculus [4] (setting [9]). Also, the Inhibition with Mus musculus [6] is given as 50%.
As to `CNCCSC1Cc2ccccc2Sc2ccc(Cl)cc21` (stereo unspecified), the values for the ED50 in the assay with Rattus norvegicus [1], with Mus musculus [3] and with Mus musculus [5] (ip) were 50 mg/kg, 4.4 mg/kg and 63.6 mg/kg, respectively.
Consider `CN(C)CCSC1=Cc2ccccc2Sc2ccccc21`, for which the ED50 in the assay on Rattus norvegicus [1] was over 10 mg/kg; in the assay with Mus musculus [6] it was over 25 mg/kg; in the assay on Mus musculus [4] (setting [9]) it was over 20 mg/kg. The Inhibition with Mus musculus [3] is 64%.
With `CNCCSC1=Cc2ccccc2Sc2ccccc21`, the ED50 was over 10 mg/kg in the assay with Rattus norvegicus [1], over 25 mg/kg in the assay with Mus musculus [6] and 23.9 mg/kg in the assay on Mus musculus [7].
Turning to `CC(C)=CCN1CC[C@]2(C)c3cc(O)ccc3C[C@H]1[C@H]2C` [(+)-PENTAZOCINE], the ED50 came out at 14.6 mg/kg in the assay on Mus musculus [6] and 2.4 mg/kg in the assay on Mus musculus [3].
For the compound `CN(C)CCCN1c2ccccc2CCc2ccccc21` [IMIPRAMINE], the 50% effective dose (ED50) in the assay with Rattus norvegicus [1] is over 10 mg/kg; in the assay on Mus musculus [6], over 25 mg/kg; with Mus musculus [3] it was 10.7 mg/kg; in the assay with Mus musculus [4], 2.8 mg/kg and 1.3 mg/kg.
